Test results from ChEMBL document CHEMBL4393735, “Molecular modelling, synthesis, and biological evaluations of a 3,5-disubstituted isoxazole fatty acid analogue as a PPARα-selective agonist” (Bioorg Med Chem, 2019).
The source made the active and inactive calls.

What was measured:
[1] = target: T1, Peroxisome proliferator-activated receptor alpha (Mus musculus) (UniProt P23204); assay: Agonist activity at PPARalpha in C57BL/6N mouse primary hepatocytes assessed as activation of Cpt1a mRNA expression at 50 uM measured after 18 hrs by qRT-PCR analysis; format: cell-based
T1 sequence (whole entry): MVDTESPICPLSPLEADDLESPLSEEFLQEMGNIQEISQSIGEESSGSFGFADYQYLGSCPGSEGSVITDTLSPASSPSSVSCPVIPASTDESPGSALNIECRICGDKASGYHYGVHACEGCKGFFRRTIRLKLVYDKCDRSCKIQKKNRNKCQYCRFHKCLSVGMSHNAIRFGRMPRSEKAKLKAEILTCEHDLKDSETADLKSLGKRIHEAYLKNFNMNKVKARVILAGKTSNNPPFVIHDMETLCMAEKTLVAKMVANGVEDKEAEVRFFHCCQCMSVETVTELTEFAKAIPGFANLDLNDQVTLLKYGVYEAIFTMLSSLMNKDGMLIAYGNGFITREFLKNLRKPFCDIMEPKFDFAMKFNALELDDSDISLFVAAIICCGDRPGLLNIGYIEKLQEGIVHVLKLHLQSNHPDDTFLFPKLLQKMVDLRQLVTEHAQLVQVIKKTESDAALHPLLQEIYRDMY
How it was run: (§1)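 Treatment for 18 h at 50 μM (or 1 μM for the 1 μM agents), DMSO vehicle. Harvested for qPCR. mRNA normalized to TBP by the comparative threshold method, expressed relative to DMSO control. Two biological replicates run in duplicate, mean ± SEM. Primary hepatocytes came from male C57BL/6N mice aged 7–8 weeks, isolated by portal-vein perfusion and digestion, seeded on collagen I and used on day 2. HuH-7 cells were kept in DMEM with 10% FBS and ITS.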

COS-1 = assay: Cytotoxicity against African green monkey COS1 cells assessed as reduction in cell viability at 10^-4 M by XTT based assay; settings: chlorocebus aethiops, cos-1, 100 µM
How it was run: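 COS-1 cells were treated across the same concentration series as the GAL4 dose-response runs. Cytotoxicity was measured as LDH released into medium (absorbance 492/750 nm) and by XTT viability assay (absorbance 450/690 nm). Results expressed relative to control.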

[2] = target: T2, Peroxisome proliferator-activated receptor alpha (Homo sapiens, UniProt Q07869); assay: Agonist activity at full length human FLAG-tagged GAL4-DBD fused PPARalpha LBD (168 to 468 residues) expressed in COS1 cells measured after 18 hrs by dual luciferase reporter gene assay; format: cell-based
T2 sequence (Q07869 whole entry): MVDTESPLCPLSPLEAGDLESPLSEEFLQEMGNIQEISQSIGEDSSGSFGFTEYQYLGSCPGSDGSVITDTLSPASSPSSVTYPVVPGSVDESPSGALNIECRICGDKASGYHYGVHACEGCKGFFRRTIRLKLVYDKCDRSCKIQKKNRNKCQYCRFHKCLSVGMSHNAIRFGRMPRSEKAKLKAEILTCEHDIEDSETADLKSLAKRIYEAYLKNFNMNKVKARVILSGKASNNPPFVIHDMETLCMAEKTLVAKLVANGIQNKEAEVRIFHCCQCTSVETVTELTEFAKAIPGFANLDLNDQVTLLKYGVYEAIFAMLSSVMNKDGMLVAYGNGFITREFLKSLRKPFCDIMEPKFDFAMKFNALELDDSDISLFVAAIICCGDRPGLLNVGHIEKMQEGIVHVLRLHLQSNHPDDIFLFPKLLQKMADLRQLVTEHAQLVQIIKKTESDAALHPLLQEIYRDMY
How it was run: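 Dose-response in COS-1 cells transfected with GAL4-DBD–human PPARα or PPARγ LBD, a 5×UAS-SV40 firefly reporter and pRL-CMV. Cells were treated with increasing concentrations in 0.1% DMSO (final) 6 h post-transfection, then for 18 h. Firefly/Renilla ratio, normalized to GAL4-only activity. EC50 was taken from a sigmoidal dose-response fit. At least three independent transfections in quadruplicate.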

[3] = target: T3, Peroxisome proliferator-activated receptor alpha (Homo sapiens) (UniProt Q07869); assay: Agonist activity at PPARalpha in human Huh7 cells assessed as activation of CPT1A mRNA expression at 50 uM measured after 18 hrs by qRT-PCR analysis; format: cell-based; how it was run: as §1
T3 sequence (whole entry): T2 sequence (Q07869 whole entry)

[4] = target: T1, Peroxisome proliferator-activated receptor alpha (Mus musculus); assay: Agonist activity at PPARalpha in C57BL/6N mouse primary hepatocytes assessed as SCD1 mRNA expression at 50 uM measured after 18 hrs by qRT-PCR analysis; format: cell-based; how it was run: as §1
[5] = target: T4, Peroxisome proliferator-activated receptor gamma (Homo sapiens) (UniProt P37231); assay: Inverse agonist activity at full length human FLAG-tagged GAL4-DBD fused PPARgamma LBD (205 to 505 residues) expressed in COS1 cells assessed as inhibition of rosiglitazone binding measured after 18 hrs by dual luciferase reporter gene assay; format: cell-based
T4 sequence (whole entry): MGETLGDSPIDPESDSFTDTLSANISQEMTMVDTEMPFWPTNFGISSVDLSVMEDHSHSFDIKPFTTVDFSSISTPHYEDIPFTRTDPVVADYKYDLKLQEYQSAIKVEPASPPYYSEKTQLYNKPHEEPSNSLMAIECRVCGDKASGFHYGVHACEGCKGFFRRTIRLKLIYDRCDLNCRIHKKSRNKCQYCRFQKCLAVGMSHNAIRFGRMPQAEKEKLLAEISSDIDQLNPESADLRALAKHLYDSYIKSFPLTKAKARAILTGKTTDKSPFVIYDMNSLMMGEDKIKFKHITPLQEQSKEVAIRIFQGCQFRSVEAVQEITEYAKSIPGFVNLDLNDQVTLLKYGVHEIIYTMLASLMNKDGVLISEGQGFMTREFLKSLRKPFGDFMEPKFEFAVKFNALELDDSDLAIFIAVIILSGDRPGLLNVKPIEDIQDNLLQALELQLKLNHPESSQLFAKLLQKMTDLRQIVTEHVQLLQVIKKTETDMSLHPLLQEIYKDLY
How it was run: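 COS-1 cells carried GAL4-DBD–PPARγ-LBD with a UAS-luciferase reporter and Renilla control. Cells were titrated with increasing test compound in the presence of 1.0 μM rosiglitazone for 18 h in 0.1% DMSO. Firefly/Renilla ratio, normalized to GAL4-only activity.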

SGBS [6] = assay: Upregulation of ACSL1 gene expression in human preadipocyte derived from Simpson-Golabi-Behmel syndrome (SGBS) patient at 25 uM measured for 12 days by qRT-PCR analysis; format: functional, cell-based
How it was run: (§2)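 SGBS cells were differentiated with serum-free induction medium containing 25 μM test agent, 2 μM rosiglitazone or 0.1% DMSO from day 0. IBMX and dexamethasone were removed on day 4 and medium was renewed on day 8. RNA was taken on days 0, 4, 8 and 12 for qPCR, normalized to TBP and to day 0. At least three biological replicates in duplicate, two-way ANOVA with Bonferroni.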

SGBS [7] = assay: Upregulation of CD36 gene expression in human preadipocyte derived from Simpson-Golabi-Behmel syndrome (SGBS) patient at 25 uM measured for 12 days by qRT-PCR analysis; format: functional, cell-based; how it was run: as §2
SGBS [8] = assay: Upregulation of PLIN1 gene expression in human preadipocyte derived from Simpson-Golabi-Behmel syndrome (SGBS) patient at 25 uM measured for 12 days by qRT-PCR analysis; format: functional, cell-based; how it was run: as §2

Activity [1]: Active | EC50 [2]: 47 µM | Activity [3]: Active | Activity [4]: Active | Activity [5]: inactive
Compound: CCCCCCCc1cc(CCCCCC(=O)O)no1
Activity (COS-1): Toxic | Activity (SGBS [6]): Active | Activity (SGBS [7]): Active | Activity (SGBS [8]): Active
